Published values pooled from the literature.
Compare with care: the assays were run in different laboratories. Converted amounts (≈) assume the structure as drawn.

Cc1ncc(CO)c(C(=O)O)c1O — activity vs control (Cryptosporidium parvum; parasite growth, imaging; HCT-8; 1 mM, 24 h, intracellular): 105%
CC(C)(NC(=O)c1cc2c(F)cc(F)cc2[nH]1)c1cn(Cc2cccc(Cl)c2)nn1 — inhibition (Cryptosporidium parvum; parasite growth, imaging; HCT-8; 11 µM, 72 h, intracellular): ~30%
O=C(Nc1ccccc1-c1ccc(F)c(F)c1)c1nccnc1C(F)(F)F — EC50 (Alternaria kikuchiana; microbial growth): 0.058 µg/mL (≈ 0.153 µM)
O=C1NC(=S)N/C1=C\c1ccc(-c2ccc(N(c3ccccc3)c3ccccc3)cc2)c2ccccc12 — MBC (Streptococcus pneumoniae; microbial killing, broth dilution; ATCC49619): > 1000 µg/mL
COc1cccc2cc[nH]c12 — EC90 (Cryptosporidium parvum; parasite growth; HCT-8; 24 h, intracellular): 682 µM
O=C1NC(=S)S/C1=C\c1ccc(-c2ccc(N(c3ccccc3)c3ccccc3)cc2)cc1 — MBC (Streptococcus pneumoniae; microbial killing, broth dilution; ATCC49619): > 1000 µg/mL
NCCCCCN — activity vs control (Cryptosporidium parvum; parasite growth, imaging; HCT-8; 1 mM, 24 h, intracellular): 96.3%
O=C1C=C(OCc2cn(-c3ccc([N+](=O)[O-])cc3)nn2)C(=O)c2ccccc21 — IC50 (Klebsiella pneumoniae; microbial growth, broth dilution; ATCC700603): 370 µg/mL (≈ 983 µM)
O=C(O)CN1C(=O)/C(=C/c2ccc(-c3ccc(N(c4ccccc4)c4ccccc4)cc3)c3ccccc23)NC1=S — MBC (Streptococcus pneumoniae; microbial killing, broth dilution; ATCC49619): > 1000 µg/mL
Cc1ccc(-n2cc(COc3cc(C(C)C)ccc3C)nn2)cc1 — IC50 (Klebsiella pneumoniae; microbial growth, broth dilution; ATCC700603): 246 µg/mL (≈ 766 µM)
NCCCCN — activity vs control (Cryptosporidium parvum; parasite growth, imaging; HCT-8; 1 mM, 24 h, intracellular): 110%
Cc1ccc(-c2nn(-c3ccccc3)cc2C=c2sc(=CC#N)[nH]c2=O)cc1 — inhibition zone (Klebsiella pneumoniae; microbial growth, well diffusion; 100000 µg/mL): 16 mm
CN(C)CC(=O)O — activity vs control (Cryptosporidium parvum; parasite growth, imaging; HCT-8; 1 mM, 24 h, intracellular): 105%
N#CC(=Cc1cn(-c2ccccc2)nc1-c1ccccc1)C1=NC(=O)CS1 — inhibition zone (Klebsiella pneumoniae; microbial growth, well diffusion; 100000 µg/mL): 27 mm
CN[C@H](CC(C)C)C(=O)N[C@H]1C(=O)N[C@@H](CC(N)=O)C(=O)N[C@H]2C(=O)N[C@H]3C(=O)N[C@H](C(=O)N[C@H](C(=O)O)c4cc(O)cc(O)c4-c4cc3ccc4O)[C@H](O)c3ccc(c(Cl)c3)Oc3cc2cc(c3O[C@@H]2O[C@H](CO)[C@@H](O)[C@H](O)[C@H]2O[C@H]2C[C@](C)(N)[C@H](O)[C@H](C)O2)Oc2ccc(cc2Cl)[C@H]1O — MIC (Streptococcus pneumoniae; microbial growth, broth dilution; ATCC49619): 0.24 µg/mL (≈ 0.166 µM)
NCCCCNCCCN — activity vs control (Cryptosporidium parvum; parasite growth, imaging; HCT-8; 1 mM, 24 h, intracellular): 100%
CCOC(=O)C=c1[nH]c(=O)c(=Cc2cn(-c3ccccc3)nc2-c2ccc(C)cc2)s1 — inhibition zone (Klebsiella pneumoniae; microbial growth, well diffusion; 100000 µg/mL): 13 mm
CCCCC[C@H](O)/C=C/[C@H]1[C@H](O)CC(=O)[C@@H]1C/C=C\CCCC(=O)O — activity vs control (Cryptosporidium parvum; parasite growth, imaging; HCT-8; 50 µM, 24 h, intracellular): 88.5%
CCOC(=O)c1c(N)csc1-c1cn(-c2ccccc2)nc1-c1ccccc1 — inhibition zone (Klebsiella pneumoniae; microbial growth, well diffusion; 100000 µg/mL): 22 mm
Cc1ccc(-n2cc(COc3cccc4cccnc34)nn2)cc1 — IC50 (Klebsiella pneumoniae; microbial growth, broth dilution; ATCC700603): 268 µg/mL (≈ 849 µM)
O=C(O)CN1C(=O)/C(=C/c2ccc(-c3ccc(N(c4ccccc4)c4ccccc4)cc3)cc2)NC1=S — MIC (Streptococcus pneumoniae; microbial growth, broth dilution; ATCC49619): 62.5 µg/mL (≈ 124 µM)
CC(C)(NC(=O)c1cc2c(Cl)cc(Cl)cc2[nH]1)c1cn(Cc2ccccc2Cl)nn1 — inhibition (Cryptosporidium parvum; parasite growth, imaging; HCT-8; 11 µM, 72 h, intracellular): > 60%
O=C(O)CN1C(=O)/C(=C/c2ccc(-c3ccc(N(c4ccccc4)c4ccccc4)cc3)cc2)SC1=S — MIC (Streptococcus pneumoniae; microbial growth, broth dilution; ATCC49619): 15.6 µg/mL (≈ 29.8 µM)
O=C1C=C(OCc2cn(-c3ccc(Cl)cc3)nn2)C(=O)c2ccccc21 — IC50 (Klebsiella pneumoniae; microbial growth, broth dilution; ATCC700603): 348 µg/mL (≈ 951 µM)
Cc1cccc2[nH]ccc12 — EC90 (Cryptosporidium parvum; parasite growth; HCT-8; 24 h, intracellular): 552 µM
c1ccc(-n2cc(COc3cccc4cccnc34)nn2)cc1 — IC50 (Klebsiella pneumoniae; microbial growth, broth dilution; ATCC700603): 401 µg/mL (≈ 1330 µM)
Cc1c(CN(C)C(=O)/C=C/c2cnc3c(c2)CC(CCN)C(=O)N3)oc2ccccc12.Cl (stereo not drawn) — MIC (Klebsiella pneumoniae; microbial growth, broth dilution; BAA2342): 16 µg/mL
CCCCS(=O)(=O)Oc1cc(C(C)C)ccc1C — IC50 (Klebsiella pneumoniae; microbial growth, broth dilution; ATCC700603): 95.5 µg/mL (≈ 353 µM)
CC(C)(NC(=O)c1cc2c(F)cc(F)cc2[nH]1)c1cn(Cc2ccc(Cl)c(Cl)c2)nn1 — inhibition (Cryptosporidium parvum; parasite growth, imaging; HCT-8; 11 µM, 72 h, intracellular): ~30%
O=C1NC(=S)S/C1=C\c1ccc(-c2ccc(N(c3ccccc3)c3ccccc3)cc2)c2ccccc12 — MBC (Streptococcus pneumoniae; microbial killing, broth dilution; ATCC49619): > 1000 µg/mL
O=C1C=C(OCc2cn(-c3ccccc3)nn2)C(=O)c2ccccc21 — IC50 (Klebsiella pneumoniae; microbial growth, broth dilution; ATCC700603): 223 µg/mL (≈ 674 µM)
O=C1NC(=S)N/C1=C\c1c2ccccc2c(-c2ccc(N(c3ccccc3)c3ccccc3)cc2)c2ccccc12 — MIC (Streptococcus pneumoniae; microbial growth, broth dilution; ATCC49619): > 1000 µg/mL
COc1ccc(-n2cc(COC3=CC(=O)c4ccccc4C3=O)nn2)cc1 — IC50 (Klebsiella pneumoniae; microbial growth, broth dilution; ATCC700603): 137 µg/mL (≈ 379 µM)
